# High-throughput results: PubChem, NMMLSC
# MEKK2wt PB1 HTS: modulators of MEK5 binding to wildtype MEKK2, primary screen, biochemical, multiplex bead flow cytometry, Alexa488-MEK5; Mitogen-activated protein kinase kinase kinase 2 (Homo sapiens), Q9Y2U5; hit rate 1.1% among 290,000; AID 1531, 2009; binding response (% of control), % at 10 µM; Alexa488-MEK5 binding to MEKK2 WT; actives lie on both sides; in the data active = binding response below about 67% or above about 130%
# MEKK2mut PB1 HTS: MEK5 binding signal on mutant MEKK2 PB1, primary screen, biochemical, multiplex bead flow cytometry, Alexa488-MEK5; percent response, % at 10 µM; Alexa488-MEK5 binding to MEKK2 mutant; hit rate 0.35% among 290,000; in the data active = percent response above about 24%, passing the limit was not always enough
# Arr AP2 block: inhibitors of beta-arrestin/AP2 binding, primary screen, biochemical, GPCR trafficking, flow cytometry. inhibition, % at 10 µM. hit rate 0.31% among 340,000. FITC-arrestin peptide / GST-AP2 beads; AP2 beta2 appendage carries R879A mutation;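 active = inhibition above a set limit, near 3 SD of compounds lacking own fluorescence, cut at about 54% in these data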
#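 test system = AP2 appendage R879A on GSH beads | buffer or medium = PBS plus Tween 20 (0.05%) and BSA (0.1%) | incubation = 12 min plus 1 h, RT | detection = bead flow cytometry, FITC channel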
# MEKK3 PB1 HTS: modulators of MEKK3-MEK5 PB1 binding, primary screen, biochemical, wildtype MEKK3, multiplex bead flow cytometry, Alexa488-MEK5; Mitogen-activated protein kinase kinase kinase 3 (Homo sapiens), Q99759; bead-based flow cytometry, Alexa488-MEK5 binding to MEKK3; actives lie on both sides; 0 = blocked by unlabeled MEK5, 100 = vehicle; binding response (% of control), % at 10 µM; hit rate 1.4% among 290,000; AID 1529, 2009;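 active = binding response more than 3 SD above or below the average of its plate-row segment, actives on both sides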;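 note: Alexa488 bead fluorescence after subtracting the streptavidin-only scavenger bead signal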
# Target sequence (Q99759 whole entry, looked up): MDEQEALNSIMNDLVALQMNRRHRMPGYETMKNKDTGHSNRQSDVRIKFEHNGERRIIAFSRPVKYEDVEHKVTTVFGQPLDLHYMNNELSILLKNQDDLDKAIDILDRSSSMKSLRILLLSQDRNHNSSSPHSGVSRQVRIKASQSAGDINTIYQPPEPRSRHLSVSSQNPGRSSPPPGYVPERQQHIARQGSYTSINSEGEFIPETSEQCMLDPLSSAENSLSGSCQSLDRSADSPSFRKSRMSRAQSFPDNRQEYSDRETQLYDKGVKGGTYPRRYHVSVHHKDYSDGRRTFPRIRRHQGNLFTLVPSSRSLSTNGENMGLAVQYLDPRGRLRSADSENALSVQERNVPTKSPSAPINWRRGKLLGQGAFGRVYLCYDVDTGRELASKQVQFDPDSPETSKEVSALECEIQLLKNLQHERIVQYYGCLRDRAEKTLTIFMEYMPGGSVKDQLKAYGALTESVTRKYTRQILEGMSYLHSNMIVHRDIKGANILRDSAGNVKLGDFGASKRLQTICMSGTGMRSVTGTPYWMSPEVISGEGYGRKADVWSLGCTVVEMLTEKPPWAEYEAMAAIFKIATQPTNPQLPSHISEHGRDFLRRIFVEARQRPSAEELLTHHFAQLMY
# MEKK2wt confirm: modulators of MEK5 binding to wildtype MEKK2, confirmation, biochemical, single concentration, multiplex bead flow cytometry; Alexa488-MEK5 binding to MEKK2 WT; actives lie on both sides; shares compounds with MEKK3 PB1 HTS; binding response (% of control), % at 10 µM; hit rate 2.4% among 5,900; AID 1892, 2009; in the data active = binding response below about 16% or above about 210%; inactive = in between
# MEKK2mut-MEK5: mutant MEKK2 PB1-MEK5 binding signal retest – biochemical, single concentration, multiplex bead flow cytometry, confirmation. hit rate 2% among 5,900. Alexa488-MEK5 binding to MEKK2 mutant. shares compounds with MEKK3 PB1 HTS. percent response, % at 10 µM; in the data active = percent response mostly above about 71%, no sharp cut-off; inactive = mostly below about 38%;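 note: higher means compound restores mutant binding toward wildtype level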
# MEKK3 confirm: MEKK3 wild-type PB1 binding to MEK5, inhibitors, confirmation, biochemical, bead multiplex flow cytometry, single concentration, wildtype; shares compounds with MEKK3 PB1 HTS; Alexa488-MEK5 binding to MEKK3; stronger effect = lower value; binding response (% of control), % at 10 µM; hit rate 1.8% among 5,900; AID 1894, 2009;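 active = binding response below 72% of control, or above a set upper limit, though filed actives all read lower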
# Hits are given with their value; – = inactive; · = no result given; [ ] = remark or other dose. Only some compounds are listed: those with a hit (about 2.3% of all), similar ones and a draw of the others.
SMILES,MEKK2wt PB1 HTS,MEKK2mut PB1 HTS,Arr AP2 block,MEKK3 PB1 HTS,MEKK2wt confirm,MEKK2mut-MEK5,MEKK3 confirm
CCC(NC(=O)NCc1ccccc1)(C(F)(F)F)C(F)(F)F,–,–,–,151.0,–,–,–
CCN(c1ccccc1)S(=O)(=O)c1cc(NC(=O)Nc2ccccc2C#N)ccc1Cl,–,–,–,133,–,–,–
O=C1Nc2ccccc2C(O)(C(=O)NCc2ccc3c(c2)OCO3)N1c1ccccc1 (configuration not stated),–,–,–,–,·,·,·
CCOC(=O)[C@@H]1[C@H]2COc3ccc(Br)cc3[C@H]2N2C(=O)N(c3ccc(C)cc3)C(=O)[C@]12C,–,–,–,–,·,·,·
CCN1C[C@@H]2[C@@H]3C(=O)N(Cc4ccccc4)C(=O)[C@@H]3[C@](CC)(C(=O)OC)N2C1=NC,·,·,–,·,·,·,·
CCCCOCCCNC(=O)c1ccc2c(c1)OCO2,–,–,–,–,·,·,·
O=C(COC(=O)/C=C/c1cccc(F)c1)NC(=O)NCc1ccccc1,·,·,–,·,·,·,·
C/C(=N/OC(=O)c1ccc(C(F)(F)F)cc1)c1oc(C)nc1C,–,–,–,–,·,·,·
COCCn1nnnc1CN(Cc1cccnc1)Cc1cc2cc(OC)ccc2[nH]c1=O,–,–,–,–,·,·,·
O=C(NCc1ccccc1)C(c1ccncc1)N(C(=O)c1csnn1)c1cccc(F)c1 (configuration not stated),–,–,–,–,·,·,·
COc1cccc(NC(=O)[C@H](C)NC(=O)C2CCN(S(=O)(=O)c3ccc(C)cc3)CC2)c1,–,–,–,–,·,·,·
COc1ccc(S(=O)(=O)N2CCCOC2CNC(=O)C(=O)NC2CCCC2)cc1 (configuration not stated),–,–,–,–,·,·,·
CN(C)CCNc1nc2sc3c(c2c(=O)n1Cc1ccccc1)CCCCC3,149.0,–,–,–,–,–,–
C=CCOC(=O)C1=C(C)NC(C)=C(C(=O)OCC=C)C1c1cn(-c2ccccc2)nc1-c1ccco1,–,–,–,–,·,·,·
CCCCCCCCCCn1ccc(=N)cc1,148,–,–,–,–,–,–
CCOCCCNC(=O)C(NC(=O)c1ccc2c(c1)OCO2)c1ccccc1 (configuration not stated),–,–,–,43.0[inhibitor],–,–,–
CC(=O)N(c1c(C)n(C)n(-c2ccccc2)c1=O)C1(C(=O)NC2CCCCC2)CCCCC1,–,–,–,–,·,·,·
CN(/N=C/C=C/c1ccccc1)C1=NS(=O)(=O)c2ccccc21,–,–,–,134.0,–,–,–
CCCOc1ccc(C(=O)N/N=C/c2c[nH]c3ccc(Br)cc23)cc1,–,–,–,–,·,·,·
COc1cccc(C(=O)N2CCC(C(=O)NCc3ccco3)CC2)c1,–,–,–,–,·,·,·
COc1ccc(N(CC(=O)N2CCN(c3ccc(F)cc3)CC2)S(=O)(=O)c2c(C)n[nH]c2C)cc1,–,–,–,128.0,–,–,–
COc1ccc(O)c(CN2CC3CCC(CC3)C2)c1,·,·,–,·,·,·,·
c1ccc2c(c1)OC(CCCN1CCCCC1)c1ccccc1S2 (configuration not stated),141.0,27.0,–,–,–,–,–
C/C(=N\Nc1nc2ccccc2[nH]1)c1ccccn1,–,–,–,–,·,·,·
CCCCCc1ccc(OCCCC[n+]2cccc(C)c2)c(CCCCC)c1,–,–,–,–,·,·,·
SMILES,MEKK2wt PB1 HTS,MEKK2mut PB1 HTS,Arr AP2 block,MEKK3 PB1 HTS,MEKK2wt confirm,MEKK2mut-MEK5,MEKK3 confirm
COc1ccc(/C=N/NC(=S)NC2CCS(=O)(=O)C2)cc1OC (configuration not stated),–,–,–,123.0,–,–,–
Cc1ccc(NC(=O)CSc2n[nH]c(C)c2[N+](=O)[O-])cc1C,–,–,–,131,–,–,–
C=CCc1ccc(OCCOc2ccc(/C=N/n3cnnc3)cc2OCC)c(OC)c1,–,27,–,–,–,–,–
NC1=NC[C@@H](Cc2ccc(O)cc2)N1CCc1cccc2ccccc12,–,–,·,–,·,·,·
CCC(c1nc2ccccc2c(=O)n1CCCn1ccnc1)N1C(=O)c2ccccc2C1=O (configuration not stated),–,–,–,77.0[inhibitor],–,–,–
COc1ccc(NC(=O)Cc2c(F)cccc2Cl)c(OC)c1,3.0[inhibitor],–,–,1.0[inhibitor],–,–,–
CC(=O)[C@]1(O)Cc2c(O)c3c(c(O)c2[C@@H](O[C@H]2C[C@H](N)[C@H](O)[C@H](C)O2)C1)C(=O)c1ccccc1C3=O,25.0,30.0,·,–,–,–,–
COc1cc(CCC(=O)Nc2ccc(Cl)c(C(F)(F)F)c2)cc(OC)c1OC,–,–,–,–,·,·,·
COc1ccccc1C(=O)Nc1c(C(=O)N(CCN(C)C)Cc2ccco2)oc2ccccc12,–,–,–,–,·,·,·
COc1cc(CCC(=O)Nc2ccc(Br)c(C(F)(F)F)c2)cc(OC)c1OC,–,–,–,151,–,–,–
CC1CN(C(=O)c2cc3ccccc3oc2=O)CC(C)O1 (configuration not stated),–,–,–,82[inhibitor],–,–,–
CCC(=O)N1c2ccccc2NC2=C(C(=O)CC(C)(C)C2)C1c1ccc(O)c(OC)c1 (configuration not stated),–,–,–,–,·,·,·
CCn1cc(C(=O)N[C@@H](CCSC)C(=O)NCCCOC)c(=O)c2cc3c(cc21)OCO3,–,–,–,–,·,·,·
CCCCCC(=O)N1CC2(CC(c3cccc(NC(=O)CC(c4ccccc4)c4ccccc4)c3)=NO2)C[C@@H]1C(N)=O (some centres not stated),–,–,–,81[inhibitor],–,–,–
CC(C)Oc1ccc(S(=O)(=O)N2CCOCC2)cc1NC(=O)C1=NN(c2ccccc2)C(=O)CC1,·,·,–,·,·,·,·
CCN(CC)CCCN(C(=O)c1cccs1)c1nc(-c2ccc(OC)cc2)cs1,143,–,–,–,–,–,–
COC(=O)c1c(NC(=O)c2ccco2)sc2c1CCC2,–,–,–,–,·,·,·
COc1ccc(C(=O)Nc2ccc(-c3n[nH]c(=S)o3)cc2)cc1,–,–,–,–,·,·,·
C=CCC(NCc1ccco1)c1ccc(OC)cc1OC (configuration not stated),–,–,·,–,·,·,·
COC(=O)/C(N=Nc1c(C)n(C)n(-c2ccccc2)c1=O)=C(\C)O,–,–,–,142,–,–,–
COc1ccc(/C=N\NC(=O)CCc2c(C)n[nH]c2C)c(OC)c1OC,–,–,–,134,–,–,–
COc1ccc(-c2coc3cc(O)cc(O)c3c2=O)cc1OC,–,–,–,132,–,–,–
Cc1ccc(NC(=O)COc2ccccc2CNC(C)(C)CC(C)(C)C)cc1,141,–,–,–,–,–,–
Cc1ccc(C)c(N2CCN(C(=O)c3cc(S(=O)(=O)N4CCCC4)cn3C)CC2)c1,0.0[inhibitor],–,–,2.0[inhibitor],–,–,–
CCC(c1nnnn1Cc1ccc2c(c1)OCO2)N1CCN(CC)CC1 (configuration not stated),–,–,–,131,–,–,–
